# In ChEMBL document CHEMBL1146278, “Design and synthesis of substrate-mimic inhibitors of mycothiol-S-conjugate amidase from Mycobacterium tuberculosis” (Bioorg Med Chem Lett, 2007):
# Target: T1, Mycothiol S-conjugate amidase (Mycobacterium tuberculosis) (UniProt P9WJN1)
# T1 sequence (whole entry): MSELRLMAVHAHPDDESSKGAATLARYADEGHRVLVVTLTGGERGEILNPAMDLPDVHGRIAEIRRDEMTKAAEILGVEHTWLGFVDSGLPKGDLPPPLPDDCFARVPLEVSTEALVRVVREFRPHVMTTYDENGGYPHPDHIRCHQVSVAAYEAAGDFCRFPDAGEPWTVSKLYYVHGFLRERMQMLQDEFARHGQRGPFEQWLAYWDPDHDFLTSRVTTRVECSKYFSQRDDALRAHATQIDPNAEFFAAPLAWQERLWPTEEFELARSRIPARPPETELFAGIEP
# Test: Inhibition of Mycobacterium tuberculosis MCA at 50 uM
# In short: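 Recombinant MCA was assayed by fluorescence-detected HPLC, with mycothiol bimane (MSmB) or its cyclohexyl thioglycoside analog as substrate. Inhibitors were screened at 100 and 50 μM, and the reported values are at a final 50 μM. Each value is the mean of two experiments. Below 10% inhibition was scored as no inhibition.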
row,SMILES,inhibition [%]
1,CN(C)c1ccc(C(=O)N[C@H]2[C@@H](O[C@@H]3C[C@](O)(CO)C[C@@H](O)[C@H]3O)O[C@H](CO)[C@@H](O)[C@@H]2O)cc1,44
2,CCCSc1cc(C(=O)N[C@H]2[C@@H](O[C@@H]3C[C@](O)(CO)C[C@@H](O)[C@H]3O)O[C@H](CO)[C@@H](O)[C@@H]2O)ccn1,15
3,O=C(N[C@H]1[C@@H](O[C@@H]2C[C@](O)(CO)C[C@@H](O)[C@H]2O)O[C@H](CO)[C@@H](O)[C@@H]1O)c1cccs1,13
4,O=C(N[C@H]1[C@@H](O[C@@H]2C[C@](O)(CO)C[C@@H](O)[C@H]2O)O[C@H](CO)[C@@H](O)[C@@H]1O)c1ccc2ccccc2c1,13
5,CC(C)S(=O)(=O)c1csc(C(=O)N[C@H]2[C@@H](O[C@@H]3C[C@](O)(CO)C[C@@H](O)[C@H]3O)O[C@H](CO)[C@@H](O)[C@@H]2O)c1Cl,11
6,O=C(N[C@H]1[C@@H](O[C@@H]2C[C@](O)(CO)C[C@@H](O)[C@H]2O)O[C@H](CO)[C@@H](O)[C@@H]1O)c1ccncc1,46
7,O=C(N[C@H]1[C@@H](O[C@@H]2C[C@](O)(CO)C[C@@H](O)[C@H]2O)O[C@H](CO)[C@@H](O)[C@@H]1O)c1ccc(C(F)(F)F)cc1,16
8,Cc1onc(-c2c(F)cccc2Cl)c1C(=O)N[C@H]1[C@@H](O[C@@H]2C[C@](O)(CO)C[C@@H](O)[C@H]2O)O[C@H](CO)[C@@H](O)[C@@H]1O,< 10
9,O=C(N[C@H]1[C@@H](O[C@@H]2C[C@](O)(CO)C[C@@H](O)[C@H]2O)O[C@H](CO)[C@@H](O)[C@@H]1O)c1ccc2ccsc2c1,< 10
10,O=C(N[C@H]1[C@@H](O[C@@H]2C[C@](O)(CO)C[C@@H](O)[C@H]2O)O[C@H](CO)[C@@H](O)[C@@H]1O)c1ccc([N+](=O)[O-])cc1,15
11,CCCc1c(C(=O)N[C@H]2[C@@H](O[C@@H]3C[C@](O)(CO)C[C@@H](O)[C@H]3O)O[C@H](CO)[C@@H](O)[C@@H]2O)cnn1-c1cc(Cl)cc(Cl)c1,26
12,O=C(N[C@H]1[C@@H](O[C@@H]2C[C@](O)(CO)C[C@@H](O)[C@H]2O)O[C@H](CO)[C@@H](O)[C@@H]1O)C1CC1,13
13,O=C(N[C@H]1[C@@H](O[C@@H]2C[C@](O)(CO)C[C@@H](O)[C@H]2O)O[C@H](CO)[C@@H](O)[C@@H]1O)c1ccco1,15
14,O=C(N[C@H]1[C@@H](O[C@@H]2C[C@](O)(CO)C[C@@H](O)[C@H]2O)O[C@H](CO)[C@@H](O)[C@@H]1O)c1cccnc1Sc1ccc(Cl)cc1,10
